From paper PMC6422158 (Clinical cancer research : an official journal of the …, 2018)

Experiments:
[1] = at doses above 400 mg; first human dose trial; ref 19−22; cited from earlier work
[2] = cited from earlier work
advanced BCC = settings: human, in vivo; cited from earlier work
[3] = tested on: locally advanced/metastatic basal cell carcinoma; assay: Tumor response per RECIST 1.1, BCC patients; format: in vivo, human
How it was run: (§1)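 Response was assessed by RECIST 1.1 plus investigator assessment. Best response required two CR determinations (or two PR-or-better) before progression. Confirmation used the same radiologic method repeated at least 4 weeks after the initial response. ORR was CR+PR among all patients dosed at least once. Clinical benefit was CR+PR+SD among dosed patients with a measurable lesion.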

in vitro = in vitro ADME; settings: human, plasma
[4] = tested on: patients with advanced cancer; assay: Phase I safety and tolerability; format: in vivo
advanced cancer = assay: Tumor response per RECIST 1.1, all patients on therapy; format: in vivo, human; settings: 84 patients on therapy
How it was run: as §1

[5] = tested on: human Smo (hSmo) receptor; settings: cited from earlier work
human serum albumin = human serum albumin (Homo sapiens, UniProt P02768); assay: In vitro binding to human serum albumin; format: in vitro ADME
Gli1 mRNA = Gli1 mRNA expression in skin biopsies; format: in vivo, human; settings: overall, all doses 50-600 mg QD; interquartile range 80.9%−95.7%
How it was run: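 Normal skin biopsies taken predose, cycle 1 day 15 and cycle 2 day 1 from patients on oral QD dosing (28-day cycles). Post-dose samples were taken 2 h after dosing in escalation, and 24 h after the cycle 2 day 1 dose in confirmation/expansion. GLI1 was measured by RT-PCR, normalised to RPLP0, and % inhibition was derived by 2−ΔΔCT and summarised by dose level.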

CYP3A4 = CYP3A4 (Homo sapiens, UniProt P08684); assay: In vitro metabolism by CYP3A4; format: in vitro ADME; settings: in vitro data
[6] = Plasma pharmacokinetics of LY2940680 and LSN3185556 in patients; format: in vivo, human
How it was run: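 Oral dosing was once daily in the morning, 50–600 mg, on 28-day cycles. About 4 mL blood was drawn into EDTA tubes over a 24-h sampling schedule. Parent and metabolite in plasma were quantified by validated LC/MS. Noncompartmental analysis gave Cmax, tmax, AUC0–24, t1/2, Vd/F and CL/F. Accumulation ratio was from AUC0–24, days 1 vs 15, reported as geometric means with %CV.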

[7] = BCC, prior Hh therapy including vismodegib and sonidegib

human serum albumin, sequence (P02768 25-609): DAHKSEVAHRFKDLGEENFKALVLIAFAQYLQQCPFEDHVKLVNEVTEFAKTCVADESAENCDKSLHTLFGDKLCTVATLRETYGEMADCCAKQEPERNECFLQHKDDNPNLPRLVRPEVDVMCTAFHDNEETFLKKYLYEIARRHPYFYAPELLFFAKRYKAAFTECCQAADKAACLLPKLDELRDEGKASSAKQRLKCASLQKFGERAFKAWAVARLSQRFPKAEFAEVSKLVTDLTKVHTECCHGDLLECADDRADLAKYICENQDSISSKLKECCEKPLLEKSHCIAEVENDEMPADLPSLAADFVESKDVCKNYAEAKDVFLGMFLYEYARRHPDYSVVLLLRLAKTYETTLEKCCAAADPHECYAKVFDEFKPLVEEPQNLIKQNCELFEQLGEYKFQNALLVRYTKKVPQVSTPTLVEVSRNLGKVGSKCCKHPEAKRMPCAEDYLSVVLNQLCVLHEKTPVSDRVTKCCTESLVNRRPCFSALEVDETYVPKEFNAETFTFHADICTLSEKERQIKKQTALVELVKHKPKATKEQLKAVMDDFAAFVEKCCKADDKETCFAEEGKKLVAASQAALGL
CYP3A4, sequence (P08684 whole entry): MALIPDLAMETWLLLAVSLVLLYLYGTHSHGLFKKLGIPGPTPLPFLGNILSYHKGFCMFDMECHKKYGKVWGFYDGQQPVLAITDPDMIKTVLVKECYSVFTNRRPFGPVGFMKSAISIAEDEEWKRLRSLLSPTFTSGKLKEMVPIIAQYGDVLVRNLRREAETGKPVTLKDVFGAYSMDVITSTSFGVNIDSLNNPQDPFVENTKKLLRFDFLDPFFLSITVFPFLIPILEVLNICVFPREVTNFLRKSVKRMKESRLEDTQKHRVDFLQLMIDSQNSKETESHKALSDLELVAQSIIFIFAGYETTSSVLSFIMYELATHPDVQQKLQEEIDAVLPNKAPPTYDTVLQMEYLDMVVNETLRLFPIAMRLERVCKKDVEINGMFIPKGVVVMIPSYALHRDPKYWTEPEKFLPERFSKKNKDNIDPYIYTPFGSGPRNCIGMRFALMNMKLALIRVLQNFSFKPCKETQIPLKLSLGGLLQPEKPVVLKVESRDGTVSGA

Question: Which PK linearity [1] does the source give for Cc1c(C(=O)Nc2ccc(N3C[C@@H](C)O[C@@H](C)C3)nc2)cccc1-c1ccc(OC(F)(F)F)cc1 [sonidegib] here?
Answer: nonlinear PK

Question: What about the “Bound to plasma protein” value [2] of the same compound?
Answer: over 99%

Question: What about the “Efficacy in advanced BCC patients previously treated with vismodegib” value (advanced BCC) of the same compound?
Answer: not efficacious

Question: What does the source list for CN(C(=O)c1ccc(F)cc1C(F)(F)F)C1CCN(c2nnc(-c3ccnn3C)c3ccccc23)CC1 [LY2940680, taladegib]?
Answer: Best overall response of CR or PR ([3]; 16 BCC patients requiring dose reductions): 9 (56.3%) patients (%); Best overall response of CR or PR ([3]; 47 BCC patients): 22 (46.8%) patients (%); Best response of progressive disease ([3]; 47 BCC patients): 1 patient; Best response of SD ([3]; 47 BCC patients (twenty-one patients)): 44.7%; Best response of non-CR nonprogressive disease ([3]; 47 BCC patients, based on nontarget lesions): 1 patient; Responses in Hh treatment-naïve patients ([3]; BCC): 68.8%; Responses in Hh treatment-naïve patients (responders/patients) ([3]; BCC): 11/16; Estimated median PFS ([3]; BCC expansion phase (n = 40), 400 mg QD, 95% CI 7.62−17.54): 12.0 months; Estimated response rate ([3]; BCC patients (n = 47), 95% CI 32.1%−61.9%): 46.8%; Disease control rate ([3]; BCC patients, 95% CI 82.5%−98.7%): 93.6%; Responses in patients previously treated with Hh therapy [3, 7]: 35.5%; Responses in patients previously treated with Hh therapy (responders/patients) [3, 7]: 11/31; Duration of sustained response, single patient ([3]; Hh-inhibitor treatment–naïve locally advanced BCC, 50 mg QD, PR): 8.3 months; Confirmed CR ([3]; number of the 16 BCC patients requiring dose reductions): 3; Confirmed CR ([3]; number of the 47 BCC patients): 5; Confirmed PR ([3]; number of the 47 BCC patients): 16; Unconfirmed PR ([3]; number of the 47 BCC patients): 1; fraction unbound (in vitro): 0.056; AE resulting in dose reductions: decreased appetite ([4]; human, in vivo): 3; AE resulting in dose reductions: dysgeusia ([4]; human, in vivo): 3; AE resulting in dose reductions: fatigue ([4]; human, in vivo): 8; AE resulting in dose reductions: muscle spasms ([4]; human, in vivo): 8; AE resulting in dose reductions: nausea ([4]; human, in vivo): 3; AE resulting in dose reductions: weight decreased ([4]; human, in vivo): 3; Patients who discontinued treatment because of AE ([4]; human, in vivo): 10; Patients with SAEs ([4]; human, in vivo): 22 patients; Patients with at least 1 dose reduction ([4]; human, in vivo): 16 patients; Patients with DLTs ([4]; human, in vivo, 1 cycle): 4 patients; DLT observed ([4]; human, in vivo, 22 day): grade 3 hyponatremia; Maximum tolerable dose (MTD) ([4]; oral QD, 3+3 dose escalation 50 to 600 mg): 400 mg; Best response of SD (advanced cancer): 26 (30.9%) patients (%); Best response of progressive disease (advanced cancer): 24 (28.6%) patients (%); Confirmed CR (advanced cancer): 5 (5.9%) patients (%); Confirmed PR (advanced cancer): 16 (19.0%) patients (%); Patients with a response (advanced cancer): 22 (26.2%) patients (%); Unconfirmed PR (advanced cancer): 1 (1.2%) patients (%); Binding to hSmo receptor [5]: competitively inhibits binding of an hSmo agonist; Concentration dependence of binding to human serum albumin (human serum albumin; 1 to 10 μmol/L): no apparent concentration-dependent binding; Predominant plasma-binding protein (human serum albumin; tested with human serum albumin and human α−1-acid glycoprotein): Human serum albumin; Gli1 inhibition in normal skin (median) (Gli1 mRNA): 92.3%; Fraction metabolized by CYP3A4 (CYP3A4): 100%; Accumulation ratio based on AUC0–24 ([6]; LY2940680, between days 1 and 15, QD, range 0.7−4.8, 39% CV): approximately 2; Steady state attained ([6]; QD dosing): cycle 2, day 1; Dose proportionality of Cmax and AUC0–24 ([6]; after multiple doses): did not suggest any large deviation from dose proportionality; Time to reach Cmax ([6]; after single- and multiple-dose oral administrations): approximately 3 hours; PK variability on exposure ([6]; human, in vivo): approximately 70%; Vd/F ([6]; human, plasma, po): 235 L; CL/F (geometric mean) ([6]; oral, 70% CV): 8.2 L/h
